Laboratory results published in article PMC12988600 (AAPS PharmSciTech, 2019).
Values after ≈ are worked out from the molar mass of the structure shown.

Key:
[1] = In vitro dissolution, USP apparatus II; format: physicochemical; details: within 5 min
Summary of the method: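 USP II paddle dissolution at 37 ± 0.5°C and 75 rpm in 500 ml of 0.1 N HCl, FaSSIF or FeSSIF. Plain drug or liquisolid formulation was added at 50 mg drug-equivalent. Aliquots were taken at […], with the medium replaced each time. Samples were centrifuged at 10,000 rpm for 10 min and the supernatant was quantified by HPLC-DAD at 246 nm.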

[2] = system: ERL-resistant HCC827 cells; assay: In vitro cytotoxicity, crystal violet; format: cell-based; details: 48 h
[3] = human; cited from earlier work
[4] = Saturation solubility of ERL batches in water; format: physicochemical
HCC 827/ERL cells = assay: Annexin V-FITC apoptosis assay, flow cytometry; format: cell-based; details: HCC827/ERL cells, 48 h, VA 0.5 mM where present

| SMILES | % drug dissolved ([1]; FaSSIF) [%] | % drug dissolved ([1]; FeSSIF) [%] | % cell killing ([2]; 25 μM (highest concentration)) [%] | Absorbed after oral administration [3] | solubility at 24 h [4] [µg/mL] | Cell killing ([2]; 0.5 mM) | Apoptotic cells (HCC 827/ERL cells) |
| --- | --- | --- | --- | --- | --- | --- | --- |
| C#Cc1cccc(Nc2ncnc3cc(OCCOC)c(OCCOC)cc23)c1 [ERL, Erlotinib] | 1.1 | 13 | < 15 | about 60% | 0.7 (≈ 1.78 µM) | – | – |
| CCCC(CCC)C(=O)O [VA, 2-propylpentanoic acid] | – | – | – | – | – | did not show significant cell killing | poor apoptotic effect |
